Measured values taken from ChEMBL document CHEMBL2034871, “First-in-class, dual-action, 3,5-disubstituted indole derivatives having human nitric oxide synthase (nNOS) and norepinephrine reuptake inhibitory (NERI) activity for the treatment of neuropathic pain” (J Med Chem, 2012).

Columns and labels:
[1] = target: Nitric oxide synthase, inducible (Homo sapiens, UniProt P35228); assay: Inhibition of human iNOS expressed in baculovirus-infected insect sf9 cells assessed as conversion of [3H]-L-arginine to [3H]-L-citrulline preincubated for 15 mins with compound measured after 45 mins by scintillation counting
[2] = target: Sodium-dependent noradrenaline transporter (Homo sapiens, UniProt P23975); assay: Displacement of [3H]nisoxetine from human NET expressed in CHO cells after 120 mins by scintillation counting; assay type: cell-based
In short: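 Membranes from hNET-transfected CHO cells (20 μg protein) incubated 120 min at 4 °C with 1 nM [3H]nisoxetine in 50 mM Tris-HCl pH 7.4, 120 mM NaCl, 5 mM KCl. Nonspecific binding defined with 1 μM desipramine. Filtered on PEI-soaked GF/B and counted.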

Nitric oxide synthase 3 = target: T1, Nitric oxide synthase 3 (Homo sapiens, UniProt P29474); assay: Inhibition of human eNOS expressed in baculovirus-infected insect sf9 cells assessed as conversion of [3H]-L-arginine to [3H]-L-citrulline preincubated for 15 mins with compound measured after 45 mins by scintillation counting
T1 sequence (P29474 whole entry): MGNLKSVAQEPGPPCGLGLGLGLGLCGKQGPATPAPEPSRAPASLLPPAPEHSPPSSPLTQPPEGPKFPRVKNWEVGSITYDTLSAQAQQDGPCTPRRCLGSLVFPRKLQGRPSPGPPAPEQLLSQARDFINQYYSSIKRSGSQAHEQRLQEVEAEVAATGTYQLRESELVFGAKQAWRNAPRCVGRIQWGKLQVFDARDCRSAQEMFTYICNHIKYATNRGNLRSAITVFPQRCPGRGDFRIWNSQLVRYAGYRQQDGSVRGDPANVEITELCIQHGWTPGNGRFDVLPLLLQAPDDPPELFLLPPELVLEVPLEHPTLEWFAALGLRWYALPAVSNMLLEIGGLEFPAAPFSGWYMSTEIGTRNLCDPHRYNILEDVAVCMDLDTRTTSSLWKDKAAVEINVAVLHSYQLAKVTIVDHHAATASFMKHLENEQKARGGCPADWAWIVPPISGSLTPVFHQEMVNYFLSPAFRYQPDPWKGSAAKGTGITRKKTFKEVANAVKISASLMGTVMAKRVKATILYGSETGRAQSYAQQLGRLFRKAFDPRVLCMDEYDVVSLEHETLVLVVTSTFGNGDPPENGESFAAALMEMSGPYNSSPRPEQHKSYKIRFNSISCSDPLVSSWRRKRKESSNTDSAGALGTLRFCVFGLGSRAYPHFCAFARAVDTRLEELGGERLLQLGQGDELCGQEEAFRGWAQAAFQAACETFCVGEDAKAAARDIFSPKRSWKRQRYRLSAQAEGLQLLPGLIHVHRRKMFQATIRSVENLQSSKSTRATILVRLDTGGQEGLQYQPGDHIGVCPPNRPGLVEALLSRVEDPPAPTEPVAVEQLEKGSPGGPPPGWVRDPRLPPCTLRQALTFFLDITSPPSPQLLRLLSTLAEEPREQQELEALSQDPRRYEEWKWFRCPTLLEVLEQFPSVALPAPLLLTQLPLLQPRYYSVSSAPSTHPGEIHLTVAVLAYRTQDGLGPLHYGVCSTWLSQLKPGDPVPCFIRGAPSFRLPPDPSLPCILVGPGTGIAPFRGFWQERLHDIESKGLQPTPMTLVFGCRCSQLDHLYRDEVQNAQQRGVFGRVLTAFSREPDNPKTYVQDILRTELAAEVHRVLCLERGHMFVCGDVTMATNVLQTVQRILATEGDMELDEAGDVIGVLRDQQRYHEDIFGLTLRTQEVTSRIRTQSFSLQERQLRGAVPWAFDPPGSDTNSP

Homo sapiens = species on record: Homo sapiens; assay: Selectivity ratio of IC50 for human eNOS to IC50 for human nNOS
In short: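 Recombinant human nNOS and eNOS made in baculovirus-infected Sf9 cells. Buffer: 40 mM HEPES pH 7.4 with 2.4 mM CaCl2, 1 mM MgCl2, 1 mg/mL BSA, 1 mM EDTA, 1 mM DTT, 1 μM FMN/FAD, 10 μM BH4, 1 mM NADPH and 1.2 μM CaM. Compound preincubated 15 min at RT. Started with 24 μM L-arginine plus [3H]arginine. [3H]citrulline separated on DOWEX and counted; background from L-NMMA control; duplicates.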

Nitric oxide synthase 1 = Nitric oxide synthase 1 (Homo sapiens, UniProt P29475); assay: Inhibition of human nNOS expressed in baculovirus-infected insect sf9 cells assessed as conversion of [3H]-L-arginine to [3H]-L-citrulline preincubated for 15 mins with compound measured after 45 mins by scintillation counting
Cytochrome P450 3A4 = Cytochrome P450 3A4 (Homo sapiens, UniProt P08684); assay: Inhibition of CYP3A4; assay type: ADME
Cytochrome P450 2D6 = Cytochrome P450 2D6 (Homo sapiens, UniProt P10635); assay: Inhibition of CYP2D6; assay type: ADME
Cytochrome P450 1A2 = target: T2, Cytochrome P450 1A2 (Homo sapiens, UniProt P05177); assay: Inhibition of CYP1A2; assay type: ADME; settings: read-out: IC50
T2 sequence (P05177 whole entry): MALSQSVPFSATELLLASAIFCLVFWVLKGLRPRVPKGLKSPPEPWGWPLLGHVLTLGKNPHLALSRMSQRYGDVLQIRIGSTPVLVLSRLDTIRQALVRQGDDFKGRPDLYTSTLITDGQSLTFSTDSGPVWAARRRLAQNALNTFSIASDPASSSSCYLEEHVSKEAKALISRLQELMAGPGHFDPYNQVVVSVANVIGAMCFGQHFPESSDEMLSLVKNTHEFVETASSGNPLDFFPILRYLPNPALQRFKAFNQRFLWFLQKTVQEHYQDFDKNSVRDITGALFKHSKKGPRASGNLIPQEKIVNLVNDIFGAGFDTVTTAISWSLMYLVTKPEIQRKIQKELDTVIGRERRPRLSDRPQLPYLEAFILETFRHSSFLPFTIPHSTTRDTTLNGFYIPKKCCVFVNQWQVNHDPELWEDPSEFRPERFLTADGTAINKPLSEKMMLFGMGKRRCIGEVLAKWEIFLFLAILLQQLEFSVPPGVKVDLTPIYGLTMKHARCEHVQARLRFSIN

Cytochrome P450 2C19 = Cytochrome P450 2C19 (Homo sapiens, UniProt P33261); assay: Inhibition of CYP2C19; assay type: ADME
Cytochrome P450 2C9 = Cytochrome P450 2C9 (Homo sapiens, UniProt P11712); assay: Inhibition of CYP2C9; assay type: ADME; settings: read-out: IC50
Sequence of Cytochrome P450 2C9 (P11712 whole entry): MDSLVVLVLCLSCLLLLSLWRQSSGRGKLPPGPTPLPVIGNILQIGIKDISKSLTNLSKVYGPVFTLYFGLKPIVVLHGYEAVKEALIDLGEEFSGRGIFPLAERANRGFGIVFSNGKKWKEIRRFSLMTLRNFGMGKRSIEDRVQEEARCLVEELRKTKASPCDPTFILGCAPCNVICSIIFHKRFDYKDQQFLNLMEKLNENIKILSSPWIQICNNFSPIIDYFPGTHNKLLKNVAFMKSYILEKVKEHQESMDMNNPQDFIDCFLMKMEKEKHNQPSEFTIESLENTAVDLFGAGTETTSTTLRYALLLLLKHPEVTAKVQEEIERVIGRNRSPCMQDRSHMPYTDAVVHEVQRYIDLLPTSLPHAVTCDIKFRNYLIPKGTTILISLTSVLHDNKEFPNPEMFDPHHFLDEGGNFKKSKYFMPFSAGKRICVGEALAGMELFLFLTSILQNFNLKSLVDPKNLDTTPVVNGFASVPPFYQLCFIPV

Sequence of Sodium-dependent noradrenaline transporter (P23975 whole entry): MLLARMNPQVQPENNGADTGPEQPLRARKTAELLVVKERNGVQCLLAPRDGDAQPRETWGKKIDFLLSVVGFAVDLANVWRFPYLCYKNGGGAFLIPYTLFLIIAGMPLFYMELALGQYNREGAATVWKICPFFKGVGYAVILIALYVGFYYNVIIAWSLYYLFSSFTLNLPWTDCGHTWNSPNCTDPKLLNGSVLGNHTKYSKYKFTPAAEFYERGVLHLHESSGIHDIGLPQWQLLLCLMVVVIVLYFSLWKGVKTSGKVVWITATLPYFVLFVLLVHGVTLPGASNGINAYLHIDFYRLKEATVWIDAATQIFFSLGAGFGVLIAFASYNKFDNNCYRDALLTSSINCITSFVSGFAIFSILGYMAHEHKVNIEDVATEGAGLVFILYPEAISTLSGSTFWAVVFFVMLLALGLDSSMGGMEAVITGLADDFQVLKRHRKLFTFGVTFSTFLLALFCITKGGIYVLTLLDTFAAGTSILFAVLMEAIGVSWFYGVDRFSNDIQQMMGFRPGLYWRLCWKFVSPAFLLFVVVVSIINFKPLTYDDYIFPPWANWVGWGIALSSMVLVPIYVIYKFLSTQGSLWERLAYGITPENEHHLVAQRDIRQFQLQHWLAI
Sequence of Nitric oxide synthase, inducible (P35228 whole entry): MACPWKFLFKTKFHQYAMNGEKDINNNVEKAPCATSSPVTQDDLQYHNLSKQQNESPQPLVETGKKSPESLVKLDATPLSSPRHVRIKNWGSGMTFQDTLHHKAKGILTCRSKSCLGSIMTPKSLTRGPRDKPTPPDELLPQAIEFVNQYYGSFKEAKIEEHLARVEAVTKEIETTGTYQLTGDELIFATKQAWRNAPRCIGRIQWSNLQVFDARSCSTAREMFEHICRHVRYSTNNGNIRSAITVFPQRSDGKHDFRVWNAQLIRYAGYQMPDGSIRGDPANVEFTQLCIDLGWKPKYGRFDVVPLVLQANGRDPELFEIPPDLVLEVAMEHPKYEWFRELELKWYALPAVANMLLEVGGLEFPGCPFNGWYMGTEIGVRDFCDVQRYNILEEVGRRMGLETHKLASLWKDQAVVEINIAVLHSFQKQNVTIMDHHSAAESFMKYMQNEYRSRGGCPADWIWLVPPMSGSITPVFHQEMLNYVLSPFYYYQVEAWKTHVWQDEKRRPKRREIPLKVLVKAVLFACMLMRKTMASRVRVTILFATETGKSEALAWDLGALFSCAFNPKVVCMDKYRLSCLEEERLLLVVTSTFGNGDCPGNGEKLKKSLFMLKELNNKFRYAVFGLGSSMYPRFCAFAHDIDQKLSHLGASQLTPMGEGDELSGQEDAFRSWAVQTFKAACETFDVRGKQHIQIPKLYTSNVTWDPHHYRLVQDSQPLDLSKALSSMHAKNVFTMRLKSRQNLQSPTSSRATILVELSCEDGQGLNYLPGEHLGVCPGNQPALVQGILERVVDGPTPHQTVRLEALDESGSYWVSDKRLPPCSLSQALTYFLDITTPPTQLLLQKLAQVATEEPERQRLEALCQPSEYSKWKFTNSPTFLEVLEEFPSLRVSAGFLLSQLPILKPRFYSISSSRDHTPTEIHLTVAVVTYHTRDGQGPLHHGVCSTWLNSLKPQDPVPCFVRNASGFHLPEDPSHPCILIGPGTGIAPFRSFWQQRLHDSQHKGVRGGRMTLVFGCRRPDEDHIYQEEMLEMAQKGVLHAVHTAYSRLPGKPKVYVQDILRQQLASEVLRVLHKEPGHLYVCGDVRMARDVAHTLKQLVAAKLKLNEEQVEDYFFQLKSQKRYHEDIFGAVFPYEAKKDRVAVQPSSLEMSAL
Sequence of Nitric oxide synthase 1 (P29475 whole entry): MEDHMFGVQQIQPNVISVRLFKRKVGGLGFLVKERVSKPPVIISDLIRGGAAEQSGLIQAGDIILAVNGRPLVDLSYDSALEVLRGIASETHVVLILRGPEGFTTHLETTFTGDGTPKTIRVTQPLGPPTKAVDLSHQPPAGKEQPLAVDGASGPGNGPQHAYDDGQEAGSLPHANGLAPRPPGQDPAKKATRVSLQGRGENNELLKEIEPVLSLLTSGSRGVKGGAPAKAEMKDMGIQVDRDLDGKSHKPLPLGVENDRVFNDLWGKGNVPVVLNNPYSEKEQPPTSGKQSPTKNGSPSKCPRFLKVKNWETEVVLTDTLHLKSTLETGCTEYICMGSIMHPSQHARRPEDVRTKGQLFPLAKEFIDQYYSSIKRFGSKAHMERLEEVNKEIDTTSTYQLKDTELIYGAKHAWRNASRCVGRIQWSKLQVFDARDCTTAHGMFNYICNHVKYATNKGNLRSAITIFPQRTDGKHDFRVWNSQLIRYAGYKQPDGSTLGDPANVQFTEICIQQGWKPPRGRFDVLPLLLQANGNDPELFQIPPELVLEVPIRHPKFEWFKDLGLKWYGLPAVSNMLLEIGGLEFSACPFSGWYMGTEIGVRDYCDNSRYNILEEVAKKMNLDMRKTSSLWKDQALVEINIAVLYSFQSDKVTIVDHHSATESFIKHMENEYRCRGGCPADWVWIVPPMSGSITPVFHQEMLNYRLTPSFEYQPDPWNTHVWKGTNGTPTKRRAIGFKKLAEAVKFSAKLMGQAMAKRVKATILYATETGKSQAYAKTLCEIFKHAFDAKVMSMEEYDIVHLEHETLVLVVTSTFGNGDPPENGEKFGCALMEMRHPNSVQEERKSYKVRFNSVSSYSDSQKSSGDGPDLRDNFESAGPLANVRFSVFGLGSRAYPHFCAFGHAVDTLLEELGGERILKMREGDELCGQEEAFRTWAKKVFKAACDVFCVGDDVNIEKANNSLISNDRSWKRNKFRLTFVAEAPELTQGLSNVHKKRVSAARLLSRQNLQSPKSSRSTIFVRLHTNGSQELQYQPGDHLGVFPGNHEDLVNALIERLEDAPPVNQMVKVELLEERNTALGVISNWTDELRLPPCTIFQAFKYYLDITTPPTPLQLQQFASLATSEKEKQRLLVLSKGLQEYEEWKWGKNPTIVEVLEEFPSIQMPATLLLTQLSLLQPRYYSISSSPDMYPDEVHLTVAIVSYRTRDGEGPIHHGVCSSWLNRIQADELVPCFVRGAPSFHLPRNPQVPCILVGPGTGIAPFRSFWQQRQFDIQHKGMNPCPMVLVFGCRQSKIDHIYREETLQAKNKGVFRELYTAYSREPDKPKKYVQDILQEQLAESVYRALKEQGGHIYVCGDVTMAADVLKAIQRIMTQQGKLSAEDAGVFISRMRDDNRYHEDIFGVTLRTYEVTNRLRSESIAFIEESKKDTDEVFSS
Sequence of Cytochrome P450 3A4 (P08684 whole entry): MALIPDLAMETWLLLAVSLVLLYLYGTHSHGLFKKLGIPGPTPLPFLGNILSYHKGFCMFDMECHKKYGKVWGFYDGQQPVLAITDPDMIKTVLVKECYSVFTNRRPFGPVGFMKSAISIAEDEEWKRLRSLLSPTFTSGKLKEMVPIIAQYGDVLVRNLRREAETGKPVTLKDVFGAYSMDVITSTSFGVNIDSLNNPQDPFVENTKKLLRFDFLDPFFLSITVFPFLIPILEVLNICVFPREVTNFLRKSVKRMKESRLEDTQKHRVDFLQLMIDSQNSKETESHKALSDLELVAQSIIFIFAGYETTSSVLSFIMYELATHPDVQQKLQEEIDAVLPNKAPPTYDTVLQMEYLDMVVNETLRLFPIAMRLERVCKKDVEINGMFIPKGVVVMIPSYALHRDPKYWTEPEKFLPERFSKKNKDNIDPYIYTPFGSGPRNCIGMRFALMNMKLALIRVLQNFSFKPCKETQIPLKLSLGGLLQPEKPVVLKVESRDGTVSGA
Sequence of Cytochrome P450 2C19 (P33261 whole entry): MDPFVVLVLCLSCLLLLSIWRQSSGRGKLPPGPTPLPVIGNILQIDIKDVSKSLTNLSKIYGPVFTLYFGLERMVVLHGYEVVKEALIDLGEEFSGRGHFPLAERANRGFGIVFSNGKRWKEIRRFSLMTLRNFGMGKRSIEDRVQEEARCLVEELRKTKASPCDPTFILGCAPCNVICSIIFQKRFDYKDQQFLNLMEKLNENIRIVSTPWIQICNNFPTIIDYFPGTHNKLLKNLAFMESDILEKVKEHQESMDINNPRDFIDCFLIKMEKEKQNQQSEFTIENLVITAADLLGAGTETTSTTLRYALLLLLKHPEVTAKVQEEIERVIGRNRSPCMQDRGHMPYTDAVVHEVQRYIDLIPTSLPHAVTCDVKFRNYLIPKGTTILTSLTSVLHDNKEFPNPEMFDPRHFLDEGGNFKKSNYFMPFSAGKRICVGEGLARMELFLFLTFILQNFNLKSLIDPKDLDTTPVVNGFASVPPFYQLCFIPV

| IC50 [1] [µM] | IC50 [2] [µM] | Ratio IC50 (Homo sapiens) | SMILES | other results |
| --- | --- | --- | --- | --- |
|  |  | 28 | CCNC1CC=C(c2c[nH]c3ccc(NC(=N)c4cccs4)cc23)CC1 (racemic) |  |
| 493 |  |  | CCN[C@H]1CC[C@@H](c2c[nH]c3ccc(NC(=N)c4cccs4)cc32)CC1 | IC50 (Cytochrome P450 2D6): 0.927 µM; IC50 (Cytochrome P450 1A2): > 100 µM; IC50 (Cytochrome P450 2C19): 23.4 µM; IC50 (Cytochrome P450 2C9): 21.5 µM |
| 24 |  |  | CN(C)C1CC=C(c2c[nH]c3ccc(NC(=N)c4cccs4)cc23)CC1 (racemic) |  |
| 19.2 | 1.7 |  | CCN[C@H]1CCC[C@@H](c2c[nH]c3ccc(NC(=N)c4cccs4)cc23)C1 (racemic) |  |

Second part, the compound before the results:

| SMILES | IC50 [1] [µM] | IC50 [2] [µM] | Ratio IC50 (Homo sapiens) | other results |
| --- | --- | --- | --- | --- |
| CN[C@H]1CCC[C@H](c2c[nH]c3ccc(NC(=N)c4cccs4)cc23)C1 (racemic) | 14.5 | 0.88 |  | IC50 (Nitric oxide synthase 3): 7.76 µM |
| CCN[C@H]1CC[C@H](c2c[nH]c3ccc(NC(=N)c4cccs4)cc32)CC1 | 155 |  |  |  |
| CN(C)C1CC=C(c2c[nH]c3ccc(/N=C(\N)c4cccs4)cc23)CC1 (single isomer, unassigned; (-)) |  |  | 54 |  |
| CN(C)C1CC=C(c2c[nH]c3ccc(NC(=N)c4cccs4)cc23)CC1 (single isomer, unassigned; (+)) |  |  |  | IC50 (Nitric oxide synthase 1): 0.84 µM |
| CN(C)[C@H]1CC[C@H](c2c[nH]c3ccc(NC(=N)c4cccs4)cc32)CC1 | 149 | 2.2 | 63 | IC50 (Nitric oxide synthase 3): 284 µM; IC50 (Nitric oxide synthase 1): 4.52 µM |
| CN(C)C1CC=C(c2c[nH]c3ccc(/N=C(\N)c4cccs4)cc23)CC1 (single isomer, unassigned; (+)) |  |  | 114 |  |
| CN(C)[C@H]1CC[C@@H](c2c[nH]c3ccc(NC(=N)c4cccs4)cc32)CC1 | 26.5 | 0.16 | 51 | IC50 (Nitric oxide synthase 3): 17.5 µM; IC50 (Nitric oxide synthase 1): 0.35 µM |
| CN[C@H]1CC[C@@H](c2c[nH]c3ccc(NC(=N)c4cccs4)cc32)CC1 | […] |  |  | IC50 (Cytochrome P450 3A4): 57.3 µM |
| CN[C@H]1CCC[C@@H](c2c[nH]c3ccc(NC(=N)c4cccs4)cc23)C1 (racemic) | 54.1 | 2.4 |  | IC50 (Nitric oxide synthase 3): 77.6 µM |
| CCN[C@H]1CCC[C@H](c2c[nH]c3ccc(NC(=N)c4cccs4)cc23)C1 (racemic) | 54.2 | 0.76 |  |  |
| CN(C)C1CC=C(c2c[nH]c3ccc(NC(=N)c4cccs4)cc23)CC1 (single isomer, unassigned; (-)) |  |  |  | IC50 (Nitric oxide synthase 1): 0.86 µM |
| CNC1CC=C(c2c[nH]c3ccc(/N=C(\N)c4cccs4)cc23)CC1 (racemic) |  |  | 19 |  |
| CN(C)C1CC=C(c2c[nH]c3ccc(/N=C(\N)c4cccs4)cc23)CC1 (racemic) |  |  | 17 |  |
| CNC1CCCC(c2c[nH]c3ccc(NC(=N)c4cccs4)cc23)C1 (single isomer, unassigned; (-)) | 70 |  |  |  |
